# Test results as given in ChEMBL document CHEMBL4334524, “Discovery of Highly Polar β-Homophenylalanine Derivatives as Nonsystemic Intestine-Targeted Dipeptidyl Peptidase IV Inhibitors” (J Med Chem, 2019).
# Calls of active or inactive are those of the source. The calls are words filed in the database; no cut-off is given here.
# System: not listed separately
# Assay: Stability in human intestinal S9 fractions assessed as phase I and phase II enzymes-mediated generation of systemic metabolites at 0.1 uM incubated at 37 degC for 10 mins by LC-MS/MS analysis
# Type: ADME, subcellular, Intestine, S9 fraction
# Conditions: s9, 10 min
row,Structure (SMILES),Stability
1,C[N+](C)(C)CCNC(=O)COc1ccc2nc(C3(NC(=O)C[C@H](N)Cc4cc(F)c(F)cc4F)CCS(=O)(=O)CC3)sc2c1.O=C(O)C(F)(F)F.O=C([O-])C(F)(F)F,Stable
2,N[C@@H](CC(=O)NC1(c2nc3ccc(OCC(=O)NCCS(=O)(=O)O)cc3s2)CCS(=O)(=O)CC1)Cc1cc(F)c(F)cc1F.O=C(O)C(F)(F)F,Stable
3,C[C@]12CC[C@H]3[C@@H](CCC4=CC(=O)CC[C@@]43C)[C@@H]1CC[C@@H]2O [TESTOSTERONE],Unstable

# System: not listed separately
# Assay: Toxicity in ICR mouse assessed as effect on body weight at 1000 mg/kg, po administered as single dose after 4 days
# Conditions: in vivo, 96 h
row,Structure (SMILES),Activity
1,N[C@@H](CC(=O)NC1(c2nc3ccc(OCC(=O)NCCS(=O)(=O)O)cc3s2)CCS(=O)(=O)CC1)Cc1cc(F)c(F)cc1F.O=C(O)C(F)(F)F,Non-Toxic

# System: not listed separately
# Assay: Efflux ratio in human Caco2 cells at 20 uM incubated for […] by LC-MS/MS analysis
# Type: ADME, cell-based
# Conditions: Caco-2
row,Structure (SMILES),"efflux ratio at […], 20 µM"
1,C[N+](C)(C)CCNC(=O)COc1ccc2nc(C3(NC(=O)C[C@H](N)Cc4cc(F)c(F)cc4F)CCS(=O)(=O)CC3)sc2c1.O=C(O)C(F)(F)F.O=C([O-])C(F)(F)F,0.2
2,N[C@@H](CC(=O)NC1(c2nc3ccc(OCC(=O)NCCS(=O)(=O)O)cc3s2)CCS(=O)(=O)CC1)Cc1cc(F)c(F)cc1F.O=C(O)C(F)(F)F,0.3

# System: not listed separately
# Assay: Solubility in pH 7.0 buffer by nephelometry
# Type: physicochemical
# Conditions: not given
row,Structure (SMILES),solubility kinetic
1,C[N+](C)(C)CCNC(=O)COc1ccc2nc(C3(NC(=O)C[C@H](N)Cc4cc(F)c(F)cc4F)CCS(=O)(=O)CC3)sc2c1.O=C(O)C(F)(F)F.O=C([O-])C(F)(F)F,> 50 µM
2,N[C@@H](CC(=O)NC1(c2nc3ccc(OCC(=O)NCCS(=O)(=O)O)cc3s2)CCS(=O)(=O)CC1)Cc1cc(F)c(F)cc1F.O=C(O)C(F)(F)F,> 50 µM

# Target: Dipeptidyl peptidase 4 (Mus musculus, UniProt P28843)
# Sequence (P28843 whole entry): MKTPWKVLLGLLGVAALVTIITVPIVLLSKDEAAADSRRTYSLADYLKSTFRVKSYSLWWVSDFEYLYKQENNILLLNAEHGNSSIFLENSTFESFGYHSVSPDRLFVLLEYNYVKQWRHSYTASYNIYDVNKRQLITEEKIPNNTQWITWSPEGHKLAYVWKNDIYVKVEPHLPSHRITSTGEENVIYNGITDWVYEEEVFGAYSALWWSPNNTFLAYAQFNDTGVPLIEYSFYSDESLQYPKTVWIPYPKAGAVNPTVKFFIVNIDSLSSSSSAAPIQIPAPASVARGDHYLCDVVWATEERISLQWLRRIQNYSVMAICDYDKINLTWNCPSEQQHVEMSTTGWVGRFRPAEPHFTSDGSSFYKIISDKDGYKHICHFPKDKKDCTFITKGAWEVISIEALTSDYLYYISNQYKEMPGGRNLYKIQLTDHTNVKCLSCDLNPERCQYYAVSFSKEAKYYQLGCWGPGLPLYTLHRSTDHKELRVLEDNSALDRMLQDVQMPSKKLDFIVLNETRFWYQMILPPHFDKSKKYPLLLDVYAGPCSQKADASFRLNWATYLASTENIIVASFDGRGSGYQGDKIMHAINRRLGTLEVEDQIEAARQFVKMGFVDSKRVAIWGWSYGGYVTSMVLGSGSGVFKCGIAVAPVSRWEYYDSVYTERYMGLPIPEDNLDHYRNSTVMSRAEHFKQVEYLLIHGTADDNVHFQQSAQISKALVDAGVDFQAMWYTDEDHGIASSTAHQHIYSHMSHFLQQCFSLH
# Assay: Inhibition of DPP4 in C57BL/6 mouse serum pre-incubated for 5 mins followed by Gly-Pro-7-AMC substrate addition by fluorescence based assay
# Type: cell-free
# Conditions: not given
row,Structure (SMILES),IC50
1,C[N+](C)(C)CCNC(=O)COc1ccc2nc(C3(NC(=O)C[C@H](N)Cc4cc(F)c(F)cc4F)CCS(=O)(=O)CC3)sc2c1.O=C(O)C(F)(F)F.O=C([O-])C(F)(F)F,1.4 nM
2,N[C@@H](CC(=O)NC1(c2nc3ccc(OCC(=O)NCCS(=O)(=O)O)cc3s2)CCS(=O)(=O)CC1)Cc1cc(F)c(F)cc1F.O=C(O)C(F)(F)F,1.1 nM

# System: not listed separately
# Assay: Toxicity in ICR mouse assessed as mouse survival at 1000 mg/kg, po administered as single dose after 4 days
# Conditions: in vivo, 96 h
row,Structure (SMILES),Activity
1,N[C@@H](CC(=O)NC1(c2nc3ccc(OCC(=O)NCCS(=O)(=O)O)cc3s2)CCS(=O)(=O)CC1)Cc1cc(F)c(F)cc1F.O=C(O)C(F)(F)F,Non-Toxic

# System: not listed separately
# Assay: Toxicity in ICR mouse assessed as effect on clinical parameters at 1000 mg/kg, po administered as single dose after 4 days
# Conditions: in vivo, 96 h
row,Structure (SMILES),Activity
1,N[C@@H](CC(=O)NC1(c2nc3ccc(OCC(=O)NCCS(=O)(=O)O)cc3s2)CCS(=O)(=O)CC1)Cc1cc(F)c(F)cc1F.O=C(O)C(F)(F)F,Non-Toxic

# System: not listed separately
# Assay: Selectivity index, ratio of IC50 for recombinant human DPP9 to IC50 for inhibition of DPP4 in C57BL/6 mouse serum
# Conditions: not given
row,Structure (SMILES),Ratio IC50
1,N[C@@H](CC(=O)NC1(c2nc3ccc(OCC(=O)NCCS(=O)(=O)O)cc3s2)CCS(=O)(=O)CC1)Cc1cc(F)c(F)cc1F.O=C(O)C(F)(F)F,> 2000

# System: not listed separately
# Assay: Toxicity in ICR mouse assessed as effect on behavioral parameters at 1000 mg/kg, po administered as single dose after 4 days
# Conditions: in vivo, 96 h
row,Structure (SMILES),Activity
1,N[C@@H](CC(=O)NC1(c2nc3ccc(OCC(=O)NCCS(=O)(=O)O)cc3s2)CCS(=O)(=O)CC1)Cc1cc(F)c(F)cc1F.O=C(O)C(F)(F)F,Non-Toxic

# System: Hepatocyte
# Assay: Cytotoxicity in mouse primary hepatocytes assessed as reduction in cell viability up to 200 uM incubated for 24 hrs by MTT assay
# Type: cell-based
# Conditions: not given
row,Structure (SMILES),Activity
1,N[C@@H](CC(=O)NC1(c2nc3ccc(OCC(=O)NCCS(=O)(=O)O)cc3s2)CCS(=O)(=O)CC1)Cc1cc(F)c(F)cc1F.O=C(O)C(F)(F)F,Non-Toxic

# System: not listed separately
# Assay: Solubility in pH 6.8 buffer by nephelometry
# Type: physicochemical
# Conditions: not given
row,Structure (SMILES),solubility kinetic
1,C[N+](C)(C)CCNC(=O)COc1ccc2nc(C3(NC(=O)C[C@H](N)Cc4cc(F)c(F)cc4F)CCS(=O)(=O)CC3)sc2c1.O=C(O)C(F)(F)F.O=C([O-])C(F)(F)F,> 50 µM
2,N[C@@H](CC(=O)NC1(c2nc3ccc(OCC(=O)NCCS(=O)(=O)O)cc3s2)CCS(=O)(=O)CC1)Cc1cc(F)c(F)cc1F.O=C(O)C(F)(F)F,> 50 µM

# System: not listed separately
# Assay: Apparent permeability from basolateral to apical side in human Caco2 cells at 20 uM incubated for […] by LC-MS/MS analysis
# Type: ADME, cell-based
# Conditions: Caco-2
row,Structure (SMILES),"Papp B→A at […], 20 µM"
1,C[N+](C)(C)CCNC(=O)COc1ccc2nc(C3(NC(=O)C[C@H](N)Cc4cc(F)c(F)cc4F)CCS(=O)(=O)CC3)sc2c1.O=C(O)C(F)(F)F.O=C([O-])C(F)(F)F,0.004 ×10⁻⁶ cm/s
2,N[C@@H](CC(=O)NC1(c2nc3ccc(OCC(=O)NCCS(=O)(=O)O)cc3s2)CCS(=O)(=O)CC1)Cc1cc(F)c(F)cc1F.O=C(O)C(F)(F)F,0.01 ×10⁻⁶ cm/s

# System: HEK293
# Assay: Cytotoxicity in HEK293 cells assessed as reduction in cell viability up to 200 uM incubated for 24 hrs by MTT assay
# Type: cell-based
# Conditions: human, hek293, 24 h
row,Structure (SMILES),Activity
1,N[C@@H](CC(=O)NC1(c2nc3ccc(OCC(=O)NCCS(=O)(=O)O)cc3s2)CCS(=O)(=O)CC1)Cc1cc(F)c(F)cc1F.O=C(O)C(F)(F)F,Non-Toxic

# System: not listed separately
# Assay: Apparent permeability from apical to basolateral side in human Caco2 cells at 20 uM incubated for […] by LC-MS/MS analysis
# Type: ADME, cell-based
# Conditions: Caco-2
row,Structure (SMILES),"Papp A→B at […], 20 µM"
1,C[N+](C)(C)CCNC(=O)COc1ccc2nc(C3(NC(=O)C[C@H](N)Cc4cc(F)c(F)cc4F)CCS(=O)(=O)CC3)sc2c1.O=C(O)C(F)(F)F.O=C([O-])C(F)(F)F,0.02 ×10⁻⁶ cm/s
2,N[C@@H](CC(=O)NC1(c2nc3ccc(OCC(=O)NCCS(=O)(=O)O)cc3s2)CCS(=O)(=O)CC1)Cc1cc(F)c(F)cc1F.O=C(O)C(F)(F)F,0.04 ×10⁻⁶ cm/s

# System: Mus musculus
# Assay: Inhibition of jejunum DPP4 in BALB/c mouse at 30 mg/kg, po after 8 hrs using Gly-Pro-7-AMC substrate by fluorescence based assay
# Type: functional, organism-based
# Conditions: not given
# Summary of the method: (§1)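 Mice were dosed orally at 30 mg/kg and intestinal DPPIV activity was measured 8 h later in three intestinal segments. Activity is expressed relative to a vehicle control group, with n = 6 per group. Data are mean ± SEM, compared with control by Student's t-test.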
row,Structure (SMILES),inhibition
1,C[N+](C)(C)CCNC(=O)COc1ccc2nc(C3(NC(=O)C[C@H](N)Cc4cc(F)c(F)cc4F)CCS(=O)(=O)CC3)sc2c1.O=C(O)C(F)(F)F.O=C([O-])C(F)(F)F,Active
2,N[C@@H](CC(=O)NC1(c2nc3ccc(OCC(=O)NCCS(=O)(=O)O)cc3s2)CCS(=O)(=O)CC1)Cc1cc(F)c(F)cc1F.O=C(O)C(F)(F)F,Active

# System: HepG2
# Assay: Cytotoxicity in human HepG2 cells assessed as reduction in cell viability up to 200 uM incubated for 24 hrs by MTT assay
# Type: cell-based
# Conditions: hepg2, 24 h
row,Structure (SMILES),Activity
1,N[C@@H](CC(=O)NC1(c2nc3ccc(OCC(=O)NCCS(=O)(=O)O)cc3s2)CCS(=O)(=O)CC1)Cc1cc(F)c(F)cc1F.O=C(O)C(F)(F)F,Non-Toxic

# System: not listed separately
# Assay: Selectivity index, ratio of IC50 for recombinant human DPP8 to IC50 for inhibition of DPP4 in C57BL/6 mouse serum
# Conditions: not given
row,Structure (SMILES),Ratio IC50
1,N[C@@H](CC(=O)NC1(c2nc3ccc(OCC(=O)NCCS(=O)(=O)O)cc3s2)CCS(=O)(=O)CC1)Cc1cc(F)c(F)cc1F.O=C(O)C(F)(F)F,> 2000

# System: not listed separately
# Assay: Solubility in pH 7.4 buffer by nephelometry
# Type: physicochemical
# Conditions: not given
row,Structure (SMILES),solubility kinetic
1,C[N+](C)(C)CCNC(=O)COc1ccc2nc(C3(NC(=O)C[C@H](N)Cc4cc(F)c(F)cc4F)CCS(=O)(=O)CC3)sc2c1.O=C(O)C(F)(F)F.O=C([O-])C(F)(F)F,> 50 µM
2,N[C@@H](CC(=O)NC1(c2nc3ccc(OCC(=O)NCCS(=O)(=O)O)cc3s2)CCS(=O)(=O)CC1)Cc1cc(F)c(F)cc1F.O=C(O)C(F)(F)F,> 50 µM

# System: not listed separately
# Assay: Stability in mouse intestinal S9 fractions assessed as phase I and phase II enzymes-mediated generation of systemic metabolites at 0.1 uM incubated at 37 degC for 10 mins by LC-MS/MS analysis
# Type: ADME, subcellular, Intestine, S9 fraction
# Conditions: s9, 10 min
row,Structure (SMILES),Stability
1,C[N+](C)(C)CCNC(=O)COc1ccc2nc(C3(NC(=O)C[C@H](N)Cc4cc(F)c(F)cc4F)CCS(=O)(=O)CC3)sc2c1.O=C(O)C(F)(F)F.O=C([O-])C(F)(F)F,Stable
2,N[C@@H](CC(=O)NC1(c2nc3ccc(OCC(=O)NCCS(=O)(=O)O)cc3s2)CCS(=O)(=O)CC1)Cc1cc(F)c(F)cc1F.O=C(O)C(F)(F)F,Stable
3,C[C@]12CC[C@H]3[C@@H](CCC4=CC(=O)CC[C@@]43C)[C@@H]1CC[C@@H]2O [TESTOSTERONE],Unstable

# System: Mus musculus
# Assay: Inhibition of colon DPP4 in BALB/c mouse at 30 mg/kg, po after 8 hrs using Gly-Pro-7-AMC substrate by fluorescence based assay
# Type: functional, organism-based
# Conditions: not given
# Summary of the method: as §1
row,Structure (SMILES),inhibition
1,C[N+](C)(C)CCNC(=O)COc1ccc2nc(C3(NC(=O)C[C@H](N)Cc4cc(F)c(F)cc4F)CCS(=O)(=O)CC3)sc2c1.O=C(O)C(F)(F)F.O=C([O-])C(F)(F)F,Active
2,N[C@@H](CC(=O)NC1(c2nc3ccc(OCC(=O)NCCS(=O)(=O)O)cc3s2)CCS(=O)(=O)CC1)Cc1cc(F)c(F)cc1F.O=C(O)C(F)(F)F,Active

# System: Mus musculus
# Assay: Inhibition of ileum DPP4 in BALB/c mouse at 30 mg/kg, po after 8 hrs using Gly-Pro-7-AMC substrate by fluorescence based assay
# Type: functional, organism-based
# Conditions: not given
# Summary of the method: as §1
row,Structure (SMILES),inhibition
1,C[N+](C)(C)CCNC(=O)COc1ccc2nc(C3(NC(=O)C[C@H](N)Cc4cc(F)c(F)cc4F)CCS(=O)(=O)CC3)sc2c1.O=C(O)C(F)(F)F.O=C([O-])C(F)(F)F,Active
2,N[C@@H](CC(=O)NC1(c2nc3ccc(OCC(=O)NCCS(=O)(=O)O)cc3s2)CCS(=O)(=O)CC1)Cc1cc(F)c(F)cc1F.O=C(O)C(F)(F)F,Active
